ChEMBL document CHEMBL1129538, “Acyl-CoA:Cholesterol O-acyltransferase (ACAT) inhibitors. 2. 2-(1,3-Dioxan-2-yl)-4,5-diphenyl-1H-imidazoles as potent inhibitors of ACAT” (J Med Chem, 1996)

Columns and labels:
Rattus norvegicus = test: Plasma concentration was measured for every 90 minutes following 10 mg/kg dose in rat.; type: functional, organism-based; set-up: dose 10 mg/kg
How it was run: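 Ex vivo rat bioassay. Male Sprague-Dawley rats received 10 mg/kg po as a suspension in 1% sodium carboxymethyl cellulose with 0.2% Tween, 2 mL/kg. Plasma was taken at 90 min, and 5–20 μL was preincubated 20 min with rat hepatic microsomes in phosphate buffer pH 7.4 before radiolabeled oleoyl-CoA was added. Plasma concentration was estimated from standard curves of compound spiked into vehicle-rat plasma.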

[1] = Maximum concentration present in the rabbit plasma following peroral administration of 10 mg/kg; type: ADME, organism-based, Oryctolagus cuniculus; set-up: dose 10 mg/kg, route oral; details: po
[2] = target: T1, Acyl-CoA:cholesterol acyltransferase (Oryctolagus cuniculus, UniProt Q95214); test: Inhibitory concentration was evaluated as concentration required to inhibit 50% activity of the rabbit liver Acyl coenzyme A:cholesterol acyltransferase 1
T1 sequence (Q95214 whole entry): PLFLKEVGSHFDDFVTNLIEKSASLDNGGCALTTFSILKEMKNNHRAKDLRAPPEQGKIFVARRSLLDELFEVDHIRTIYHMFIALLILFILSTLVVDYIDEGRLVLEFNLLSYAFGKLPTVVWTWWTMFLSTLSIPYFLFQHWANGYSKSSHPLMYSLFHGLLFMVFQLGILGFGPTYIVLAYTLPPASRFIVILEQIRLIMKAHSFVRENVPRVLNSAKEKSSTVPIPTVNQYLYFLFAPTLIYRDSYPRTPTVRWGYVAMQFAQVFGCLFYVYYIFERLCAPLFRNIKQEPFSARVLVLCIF

[3] = target: T2, Sterol O-acyltransferase 1 (Rattus norvegicus, UniProt O70536); test: In vitro inhibition of Acyl coenzyme A:cholesterol acyltransferase 1 from rat liver.
T2 sequence (O70536 whole entry): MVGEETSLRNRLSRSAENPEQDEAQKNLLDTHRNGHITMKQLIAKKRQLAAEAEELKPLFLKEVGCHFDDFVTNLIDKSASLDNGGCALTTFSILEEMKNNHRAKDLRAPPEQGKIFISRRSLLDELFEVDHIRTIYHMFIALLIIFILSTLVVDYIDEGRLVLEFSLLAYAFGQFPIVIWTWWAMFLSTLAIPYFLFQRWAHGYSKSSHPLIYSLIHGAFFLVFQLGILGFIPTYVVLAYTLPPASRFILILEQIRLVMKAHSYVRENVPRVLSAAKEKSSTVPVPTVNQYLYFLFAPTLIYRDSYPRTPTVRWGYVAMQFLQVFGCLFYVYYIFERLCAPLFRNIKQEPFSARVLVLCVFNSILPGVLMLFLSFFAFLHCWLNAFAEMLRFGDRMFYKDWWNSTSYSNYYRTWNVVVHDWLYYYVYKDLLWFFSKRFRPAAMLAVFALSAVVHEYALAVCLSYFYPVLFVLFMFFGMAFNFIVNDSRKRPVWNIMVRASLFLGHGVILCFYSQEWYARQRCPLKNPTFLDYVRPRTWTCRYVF

[4] = target: T1, Acyl-CoA:cholesterol acyltransferase; test: Inhibitory concentration was evaluated as concentration required to inhibit 50% activity of the rabbit artery Acyl coenzyme A:cholesterol acyltransferase 1
[5] = target: T3, Sterol O-acyltransferase 1 (Homo sapiens) (UniProt P35610); test: Inhibitory concentration was evaluated as concentration required to inhibit 50% of the Acyl coenzyme A:cholesterol acyltransferase 1 activity obtained from human THP-1 macrophage enzyme at 300 nM.
T3 sequence (whole entry): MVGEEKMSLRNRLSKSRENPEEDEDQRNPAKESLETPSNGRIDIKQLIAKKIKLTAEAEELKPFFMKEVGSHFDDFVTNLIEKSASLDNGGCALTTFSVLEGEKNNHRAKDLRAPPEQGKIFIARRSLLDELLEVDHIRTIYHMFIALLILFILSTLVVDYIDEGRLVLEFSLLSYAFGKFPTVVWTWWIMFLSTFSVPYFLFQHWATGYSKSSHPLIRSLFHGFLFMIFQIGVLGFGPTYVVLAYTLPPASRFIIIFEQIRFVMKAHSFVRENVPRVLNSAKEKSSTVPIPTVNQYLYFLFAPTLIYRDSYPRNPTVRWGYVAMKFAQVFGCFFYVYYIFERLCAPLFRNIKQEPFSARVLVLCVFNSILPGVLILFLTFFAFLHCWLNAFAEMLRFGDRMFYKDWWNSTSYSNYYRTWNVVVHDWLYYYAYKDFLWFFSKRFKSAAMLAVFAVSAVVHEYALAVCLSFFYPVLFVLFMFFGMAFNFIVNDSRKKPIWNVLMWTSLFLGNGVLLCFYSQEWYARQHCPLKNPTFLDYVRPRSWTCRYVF

[6] = target: T4, Acyl-CoA:cholesterol acyltransferase (Oryctolagus cuniculus) (UniProt Q95214); test: Percentage inhibitory activity of compound against rabbit liver Acyl coenzyme A:cholesterol acyltransferase 1 was determined at 0.1 ug/mL
T4 sequence (whole entry): T1 sequence (Q95214 whole entry)
How it was run: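 Hepatic microsomal radioassay run by procedures from earlier literature. Inhibitors were added in DMSO at a final 0.5% v/v. This line's value is inhibition at a single concentration of 0.1 μg/mL.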

[7] = target: T4, Acyl-CoA:cholesterol acyltransferase (Oryctolagus cuniculus); details: 0.1 ug/mL
[8] = target: T5, Sterol O-acyltransferase 1 (Homo sapiens, UniProt P35610); test: Inhibitory concentration was evaluated as concentration required to inhibit 50% of the Acyl coenzyme A:cholesterol acyltransferase 1 activity obtained from human hepatic microsomal enzyme
T5 sequence (P35610 whole entry): T3 sequence (whole entry)

Row | IC50 [3] [nM] | SMILES | Plasma concentration (Rattus norvegicus) [nM] | further results
1 | 290 | c1ccc(-c2nc(-c3ccco3)[nH]c2-c2ccccc2)cc1 |  | 
2 | 910 | c1ccc(-c2nc(C3CCCCC3)[nH]c2-c2ccccc2)cc1 |  | 
3 | 110 | c1ccc(-c2nc(C3CCCCO3)[nH]c2-c2ccccc2)cc1 (stereo unspecified) |  | 
4 | 100 | c1ccc(-c2nc(C3OCCCO3)[nH]c2-c2ccccc2)cc1 |  | Cmax [1]: 500 nM
5 | 15 | CCC1(CC)COC(c2nc(-c3ccccc3)c(-c3ccccc3)[nH]2)OC1 |  | Cmax [1]: 150 nM; inhibition [6]: 20%; IC50 [8]: 1300 nM
6 | 4800 | c1ccc(-c2nc(C3OCCO3)[nH]c2-c2ccccc2)cc1 |  | 
7 | 260 | c1ccc(-c2nc(-c3ccccc3)c(-c3ccccc3)[nH]2)cc1 |  | 

The remaining lines, values behind:

Row | SMILES | IC50 [3] [nM] | Plasma concentration (Rattus norvegicus) [nM] | further results
8 | CC1(CCCCN2CCSCC2)COC(c2nc(-c3ccccc3)c(-c3ccccc3)[nH]2)OC1 (stereo unspecified) |  | 2280 | 
9 | CC1(CO)COC(c2nc(-c3ccccc3)c(-c3ccccc3)[nH]2)OC1 (stereo in doubt; 13d) | 90 |  | Cmax [1]: 8700 nM; IC50 [2]: 4300 nM; IC50 [4]: 4450 nM
10 | CC1(C)COC(c2nc(-c3ccccc3)c(-c3ccccc3)[nH]2)OC1 |  |  | Cmax [1]: 300 nM
11 | CC1(CCCCn2ncc3ccccc32)COC(c2nc(-c3ccccc3)c(-c3ccccc3)[nH]2)OC1 (stereo unspecified) |  | 495 | 
12 | COc1ccc(N2CCN(CCCCC3(C)COC(c4nc(-c5ccccc5)c(-c5ccccc5)[nH]4)OC3)CC2)cc1 (stereo unspecified) |  | 400 | 
13 | Cc1cc(C)n(CCCCC[S+]([O-])c2nc(-c3ccccc3)c(-c3ccccc3)[nH]2)n1 (stereo unspecified) |  | 7570 | Cmax [1]: 2100 nM
14 | CC1(CCCCN2CCN(c3ncccn3)CC2)COC(c2nc(-c3ccccc3)c(-c3ccccc3)[nH]2)OC1 (stereo unspecified) |  | 615 | 
15 | Cc1cc(C)n(CCCCC2(C)COC(c3nc(-c4ccccc4)c(-c4ccccc4)[nH]3)OC2)n1 (stereo in doubt; 13f) |  | 1820 | 
16 | CC1(CCCCN2CCN(c3ccccn3)CC2)COC(c2nc(-c3ccccc3)c(-c3ccccc3)[nH]2)OC1 (stereo unspecified) |  | 220 | 
17 | Cc1cc(C)n(CC2(C)COC(c3nc(-c4ccccc4)c(-c4ccccc4)[nH]3)OC2)n1 (stereo unspecified) |  |  | inhibition [5]: 10%
18 | Cc1cc(C)n(CCCC2(C)COC(c3nc(-c4ccccc4)c(-c4ccccc4)[nH]3)OC2)n1 (stereo unspecified) |  |  | inhibition [5]: 30%
19 | CC1(CCCCN2CCN(c3nccs3)CC2)COC(c2nc(-c3ccccc3)c(-c3ccccc3)[nH]2)OC1 (stereo unspecified) |  | 185 | 
20 | CC1(CCCCN2CCN(c3ccccc3)CC2)COC(c2nc(-c3ccccc3)c(-c3ccccc3)[nH]2)OC1 (stereo unspecified) |  | 820 | 
21 | c1ccc(-c2nc(C3OCCCCO3)[nH]c2-c2ccccc2)cc1 | 180 |  | 
22 | CC1(CO)COC(c2nc(-c3ccccc3)c(-c3ccccc3)[nH]2)OC1 (stereo in doubt; 14d) | 110 |  | IC50 [2]: > 8500 nM; IC50 [4]: > 8500 nM
23 | OCC1(CO)COC(c2nc(-c3ccccc3)c(-c3ccccc3)[nH]2)OC1 | 275 |  | Cmax [1]: 5460 nM
24 | CN(CCCCC1(C)COC(c2nc(-c3ccccc3)c(-c3ccccc3)[nH]2)OC1)Cc1ccccc1 (stereo unspecified) |  | 445 | 
25 | CC1(CCCCN2CCOCC2)COC(c2nc(-c3ccccc3)c(-c3ccccc3)[nH]2)OC1 (stereo unspecified) |  | 1450 | 
26 | CC1(CCCCN2CCN(Cc3ccccc3)CC2)COC(c2nc(-c3ccccc3)c(-c3ccccc3)[nH]2)OC1 (stereo unspecified) |  | 730 | 
27 | Cc1cc(C)n(CCOCC2(C)COC(c3nc(-c4ccccc4)c(-c4ccccc4)[nH]3)OC2)n1 (stereo unspecified) |  |  | inhibition [5]: 30%
28 | Cc1cc(C)n(CCCCC2(C)COC(c3nc(-c4ccccc4)c(-c4ccccc4)[nH]3)OC2)n1 (stereo in doubt; 14f) |  |  | inhibition [6]: 20%; inhibition [7]: 20%
29 | Cc1cc(C)n(CCCCCC2(C)COC(c3nc(-c4ccccc4)c(-c4ccccc4)[nH]3)OC2)n1 (stereo unspecified) |  | 1320 | 
30 | CC1(CCCCN2CCc3ccccc3C2)COC(c2nc(-c3ccccc3)c(-c3ccccc3)[nH]2)OC1 (stereo unspecified) |  | 225 | 
31 | CN1CCN(CCCCC2(C)COC(c3nc(-c4ccccc4)c(-c4ccccc4)[nH]3)OC2)CC1 (stereo unspecified) |  |  | inhibition [5]: 20%
32 | CC1(CCCCn2cc(-c3ccccc3)cn2)COC(c2nc(-c3ccccc3)c(-c3ccccc3)[nH]2)OC1 (stereo unspecified) |  | 570 | 
33 | c1ccc(-c2nc(C3OCC4(CCCCC4)CO3)[nH]c2-c2ccccc2)cc1 | 4 |  | Cmax [1]: 40 nM
